The molecules below were run against RAF proto-oncogene serine/threonine-protein kinase (Homo sapiens) (UniProt P04049) (assay: Inhibition of RAF1 at 1 uM in presence of 100 uM ATP by Select Screen kinase assay relative to untreated control).
How it was run: (§1)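 Commercial SelectScreen profiling panel of 220 purified kinases. Each kinase was tested at a single inhibitor concentration of 1 μM, and activity was expressed as percent inhibition.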

Chain of RAF proto-oncogene serine/threonine-protein kinase (Homo sapiens) (P04049 whole entry): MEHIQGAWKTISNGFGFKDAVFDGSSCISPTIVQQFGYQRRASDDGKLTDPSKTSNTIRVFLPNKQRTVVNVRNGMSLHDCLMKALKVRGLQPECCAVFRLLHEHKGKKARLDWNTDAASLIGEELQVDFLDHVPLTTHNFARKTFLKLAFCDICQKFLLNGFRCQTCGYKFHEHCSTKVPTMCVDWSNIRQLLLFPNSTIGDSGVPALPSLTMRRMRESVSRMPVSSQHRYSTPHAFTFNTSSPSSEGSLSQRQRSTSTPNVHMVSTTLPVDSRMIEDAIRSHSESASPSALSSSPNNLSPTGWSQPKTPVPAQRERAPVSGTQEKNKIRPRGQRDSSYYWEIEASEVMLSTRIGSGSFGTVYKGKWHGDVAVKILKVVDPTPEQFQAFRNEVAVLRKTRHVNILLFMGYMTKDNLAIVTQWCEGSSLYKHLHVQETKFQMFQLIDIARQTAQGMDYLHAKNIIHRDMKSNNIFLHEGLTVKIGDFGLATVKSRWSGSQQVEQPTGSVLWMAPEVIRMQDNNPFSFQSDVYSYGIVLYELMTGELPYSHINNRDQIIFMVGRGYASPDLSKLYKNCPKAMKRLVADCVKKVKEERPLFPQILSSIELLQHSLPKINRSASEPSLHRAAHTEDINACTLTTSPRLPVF

**Q.** How did the inhibition turn out when `COc1ccccc1N1CCN(c2ncnc3[nH]nc(Br)c23)CC1` was run?
**A.** 12%

**Q.** Which inhibition does the source give for `O=C(NCCCNc1nc(Nc2cccc(NC(=O)N3CCCC3)c2)ncc1I)c1cccs1` here?
**A.** 43%

**Q.** How did the inhibition turn out when `Cc1n[nH]c2ccc(-c3cncc(OC[C@@H](N)Cc4c[nH]c5ccccc45)c3)cc12` was run?
**A.** 81%

The molecules below were run against Insulin receptor-related protein (Homo sapiens) (UniProt P14616) (assay: Inhibition of INSRR at 1 uM in presence of 100 uM ATP by Select Screen kinase assay relative to untreated control).
Chain of Insulin receptor-related protein (Homo sapiens) (P14616 27-742 limits assumed): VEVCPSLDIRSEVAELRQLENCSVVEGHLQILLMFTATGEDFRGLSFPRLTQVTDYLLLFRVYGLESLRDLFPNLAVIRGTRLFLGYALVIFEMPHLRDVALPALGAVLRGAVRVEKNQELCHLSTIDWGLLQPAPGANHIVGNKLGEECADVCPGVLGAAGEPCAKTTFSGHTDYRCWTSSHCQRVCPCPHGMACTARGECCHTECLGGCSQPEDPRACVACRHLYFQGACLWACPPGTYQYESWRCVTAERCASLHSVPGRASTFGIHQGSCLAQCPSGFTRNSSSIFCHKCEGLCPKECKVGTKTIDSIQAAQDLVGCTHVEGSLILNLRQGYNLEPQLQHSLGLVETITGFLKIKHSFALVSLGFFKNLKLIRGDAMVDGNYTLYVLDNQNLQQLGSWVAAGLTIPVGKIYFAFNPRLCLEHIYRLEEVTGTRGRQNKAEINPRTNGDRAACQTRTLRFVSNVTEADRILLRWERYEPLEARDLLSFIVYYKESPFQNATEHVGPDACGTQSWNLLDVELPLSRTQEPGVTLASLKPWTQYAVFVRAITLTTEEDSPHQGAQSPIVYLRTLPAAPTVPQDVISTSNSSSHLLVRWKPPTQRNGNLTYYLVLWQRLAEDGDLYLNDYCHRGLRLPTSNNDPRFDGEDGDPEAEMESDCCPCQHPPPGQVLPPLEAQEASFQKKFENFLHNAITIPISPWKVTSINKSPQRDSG
Chain of Insulin receptor-related protein (Homo sapiens) (P14616 747-1297 limits assumed): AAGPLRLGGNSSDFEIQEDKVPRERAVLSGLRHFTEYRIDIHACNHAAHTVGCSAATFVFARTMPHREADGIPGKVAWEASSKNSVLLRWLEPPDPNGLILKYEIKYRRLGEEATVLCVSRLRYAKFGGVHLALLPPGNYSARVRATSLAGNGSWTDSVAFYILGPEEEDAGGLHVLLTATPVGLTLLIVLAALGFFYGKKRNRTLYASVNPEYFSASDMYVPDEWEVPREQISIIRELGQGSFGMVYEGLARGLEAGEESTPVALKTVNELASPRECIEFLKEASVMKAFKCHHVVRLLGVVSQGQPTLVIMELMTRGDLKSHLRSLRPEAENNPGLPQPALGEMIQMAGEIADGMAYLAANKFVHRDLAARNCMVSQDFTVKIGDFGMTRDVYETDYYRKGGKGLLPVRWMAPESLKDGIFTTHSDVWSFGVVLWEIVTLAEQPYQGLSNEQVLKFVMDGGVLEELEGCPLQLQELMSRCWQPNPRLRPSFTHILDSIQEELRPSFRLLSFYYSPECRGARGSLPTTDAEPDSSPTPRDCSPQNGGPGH
How it was run: (§2)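 Single-concentration profiling at 1 μM against a panel of 220 purified kinases, run as an outsourced SelectScreen kinase profiling service. Activity is expressed as percent inhibition.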

**Q.** `COc1ccccc1N1CCN(c2ncnc3[nH]nc(Br)c23)CC1` was tested. Which inhibition did it give?
**A.** 8%

**Q.** For `O=C(NCCCNc1nc(Nc2cccc(NC(=O)N3CCCC3)c2)ncc1I)c1cccs1`, which inhibition is on record?
**A.** 12%

**Q.** `Cc1n[nH]c2ccc(-c3cncc(OC[C@@H](N)Cc4c[nH]c5ccccc45)c3)cc12` was tested. Which inhibition did it give?
**A.** 1%

These molecules were tested against Angiopoietin-1 receptor (Homo sapiens) (UniProt Q02763) (assay: Inhibition of TEK at 1 uM in presence of 10 uM ATP by Select Screen kinase assay relative to untreated control).
How it was run: as §1

**Q.** With `COc1ccccc1N1CCN(c2ncnc3[nH]nc(Br)c23)CC1` as the molecule, how does the inhibition read?
**A.** 12%

**Q.** How did the inhibition turn out when `O=C(NCCCNc1nc(Nc2cccc(NC(=O)N3CCCC3)c2)ncc1I)c1cccs1` was run?
**A.** 11%

**Q.** How did the inhibition turn out when `Cc1n[nH]c2ccc(-c3cncc(OC[C@@H](N)Cc4c[nH]c5ccccc45)c3)cc12` was run?
**A.** -1%

The molecules below were run against Ephrin type-A receptor 2 (Homo sapiens) (UniProt P29317) (assay: Inhibition of EPHA2 at 1 uM in presence of 10 uM ATP by Select Screen kinase assay relative to untreated control).
How it was run: (§3)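 Single-point screen at 1 μM against a panel of 220 purified kinases, run by Invitrogen staff as a SelectScreen profiling service. Read-out is percent inhibition of kinase activity.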

**Q.** With `COc1ccccc1N1CCN(c2ncnc3[nH]nc(Br)c23)CC1` as the molecule, how does the inhibition read?
**A.** 24%

**Q.** For `O=C(NCCCNc1nc(Nc2cccc(NC(=O)N3CCCC3)c2)ncc1I)c1cccs1`, which inhibition is on record?
**A.** 22%

**Q.** For `Cc1n[nH]c2ccc(-c3cncc(OC[C@@H](N)Cc4c[nH]c5ccccc45)c3)cc12`, which inhibition is on record?
**A.** 8%

Each molecule was assayed against Tyrosine-protein kinase Fgr (Homo sapiens) (UniProt P09769) (assay: Inhibition of FGR at 1 uM in presence of 10 uM ATP by Select Screen kinase assay relative to untreated control).
Chain of Tyrosine-protein kinase Fgr (Homo sapiens) (P09769 2-529 limits assumed): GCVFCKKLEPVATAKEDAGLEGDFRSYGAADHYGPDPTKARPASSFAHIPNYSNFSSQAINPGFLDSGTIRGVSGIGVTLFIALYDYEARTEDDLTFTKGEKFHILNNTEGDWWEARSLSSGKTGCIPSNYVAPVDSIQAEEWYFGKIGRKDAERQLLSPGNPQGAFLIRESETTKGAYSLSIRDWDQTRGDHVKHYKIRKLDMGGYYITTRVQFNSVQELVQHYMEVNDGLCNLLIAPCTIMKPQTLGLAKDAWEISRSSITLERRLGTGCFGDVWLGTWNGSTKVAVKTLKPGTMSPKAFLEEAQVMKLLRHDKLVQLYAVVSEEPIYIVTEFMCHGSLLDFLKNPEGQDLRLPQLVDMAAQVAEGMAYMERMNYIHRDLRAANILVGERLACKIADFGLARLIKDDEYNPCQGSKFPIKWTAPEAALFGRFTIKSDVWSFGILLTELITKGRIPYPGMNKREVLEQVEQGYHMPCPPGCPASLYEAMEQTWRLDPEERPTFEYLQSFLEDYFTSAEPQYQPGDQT
How it was run: as §2

**Q.** `COc1ccccc1N1CCN(c2ncnc3[nH]nc(Br)c23)CC1` was tested. Which inhibition did it give?
**A.** 8%

**Q.** For `O=C(NCCCNc1nc(Nc2cccc(NC(=O)N3CCCC3)c2)ncc1I)c1cccs1`, which inhibition is on record?
**A.** 29%

**Q.** `Cc1n[nH]c2ccc(-c3cncc(OC[C@@H](N)Cc4c[nH]c5ccccc45)c3)cc12` was tested. Which inhibition did it give?
**A.** 36%

These molecules were tested against T1, Tyrosine-protein kinase ZAP-70 (Homo sapiens) (UniProt P43403) (assay: Inhibition of ZAP70 at 1 uM in presence of 10 uM ATP by Select Screen kinase assay relative to untreated control).
T1 sequence (whole entry): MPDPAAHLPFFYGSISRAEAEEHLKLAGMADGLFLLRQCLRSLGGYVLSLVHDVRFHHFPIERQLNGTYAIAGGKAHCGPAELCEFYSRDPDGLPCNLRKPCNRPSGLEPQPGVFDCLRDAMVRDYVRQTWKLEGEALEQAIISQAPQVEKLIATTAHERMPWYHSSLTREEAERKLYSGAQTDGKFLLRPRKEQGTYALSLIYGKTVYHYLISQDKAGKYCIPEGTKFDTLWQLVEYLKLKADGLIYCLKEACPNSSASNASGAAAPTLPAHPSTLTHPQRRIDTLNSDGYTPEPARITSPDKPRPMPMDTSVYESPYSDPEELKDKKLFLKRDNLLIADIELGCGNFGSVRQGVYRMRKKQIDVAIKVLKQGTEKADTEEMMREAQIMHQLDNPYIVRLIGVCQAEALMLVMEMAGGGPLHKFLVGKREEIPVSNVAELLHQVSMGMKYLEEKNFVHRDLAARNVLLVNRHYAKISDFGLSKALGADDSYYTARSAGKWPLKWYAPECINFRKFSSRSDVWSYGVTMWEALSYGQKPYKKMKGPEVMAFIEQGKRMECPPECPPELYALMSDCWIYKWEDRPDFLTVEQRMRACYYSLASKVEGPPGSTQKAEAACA
How it was run: as §1

**Q.** How did the inhibition turn out when `COc1ccccc1N1CCN(c2ncnc3[nH]nc(Br)c23)CC1` was run?
**A.** 4%

**Q.** `O=C(NCCCNc1nc(Nc2cccc(NC(=O)N3CCCC3)c2)ncc1I)c1cccs1` was tested. Which inhibition did it give?
**A.** 24%

**Q.** How did the inhibition turn out when `Cc1n[nH]c2ccc(-c3cncc(OC[C@@H](N)Cc4c[nH]c5ccccc45)c3)cc12` was run?
**A.** 11%

Each molecule was assayed against T2, Rhodopsin kinase GRK7 (Homo sapiens) (UniProt Q8WTQ7) (assay: Inhibition of GRK7 at 1 uM in presence of 10 uM ATP by Select Screen kinase assay relative to untreated control).
T2 sequence (whole entry): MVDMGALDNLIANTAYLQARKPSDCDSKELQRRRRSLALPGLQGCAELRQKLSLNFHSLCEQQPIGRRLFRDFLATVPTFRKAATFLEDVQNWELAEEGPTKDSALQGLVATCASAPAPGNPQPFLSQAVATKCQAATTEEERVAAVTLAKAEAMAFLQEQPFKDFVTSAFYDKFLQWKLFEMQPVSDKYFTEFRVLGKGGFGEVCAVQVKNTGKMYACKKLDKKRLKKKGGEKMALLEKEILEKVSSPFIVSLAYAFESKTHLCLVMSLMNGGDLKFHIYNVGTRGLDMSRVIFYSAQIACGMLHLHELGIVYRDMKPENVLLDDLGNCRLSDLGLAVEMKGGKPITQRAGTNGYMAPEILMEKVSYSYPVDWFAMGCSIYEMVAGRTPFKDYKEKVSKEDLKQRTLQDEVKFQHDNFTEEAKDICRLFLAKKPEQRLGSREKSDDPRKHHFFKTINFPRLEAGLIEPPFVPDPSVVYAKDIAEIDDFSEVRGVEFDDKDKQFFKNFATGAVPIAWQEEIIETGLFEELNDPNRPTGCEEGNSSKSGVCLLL
How it was run: as §2

**Q.** `COc1ccccc1N1CCN(c2ncnc3[nH]nc(Br)c23)CC1` was tested. Which inhibition did it give?
**A.** 34%

**Q.** For `O=C(NCCCNc1nc(Nc2cccc(NC(=O)N3CCCC3)c2)ncc1I)c1cccs1`, which inhibition is on record?
**A.** 17%

**Q.** How did the inhibition turn out when `Cc1n[nH]c2ccc(-c3cncc(OC[C@@H](N)Cc4c[nH]c5ccccc45)c3)cc12` was run?
**A.** 102%

The molecules below were run against Dual specificity mitogen-activated protein kinase kinase 2 (Homo sapiens) (UniProt P36507) (assay: Inhibition of MAP2K2 at 1 uM in presence of 100 uM ATP by Select Screen kinase assay relative to untreated control).
Chain of Dual specificity mitogen-activated protein kinase kinase 2 (Homo sapiens) (P36507 whole entry): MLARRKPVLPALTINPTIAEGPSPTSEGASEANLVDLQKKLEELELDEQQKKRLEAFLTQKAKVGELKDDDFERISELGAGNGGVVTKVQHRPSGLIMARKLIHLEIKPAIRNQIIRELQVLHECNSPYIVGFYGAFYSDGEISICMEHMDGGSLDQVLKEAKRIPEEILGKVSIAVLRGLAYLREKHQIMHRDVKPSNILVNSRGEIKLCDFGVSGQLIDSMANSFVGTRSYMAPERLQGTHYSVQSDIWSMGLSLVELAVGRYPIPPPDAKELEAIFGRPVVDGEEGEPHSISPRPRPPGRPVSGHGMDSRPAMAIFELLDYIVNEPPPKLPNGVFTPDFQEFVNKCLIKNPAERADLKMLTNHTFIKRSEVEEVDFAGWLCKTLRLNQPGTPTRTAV
How it was run: as §2

**Q.** With `COc1ccccc1N1CCN(c2ncnc3[nH]nc(Br)c23)CC1` as the molecule, how does the inhibition read?
**A.** 21%

**Q.** Which inhibition does the source give for `O=C(NCCCNc1nc(Nc2cccc(NC(=O)N3CCCC3)c2)ncc1I)c1cccs1` here?
**A.** 69%

**Q.** For `Cc1n[nH]c2ccc(-c3cncc(OC[C@@H](N)Cc4c[nH]c5ccccc45)c3)cc12`, which inhibition is on record?
**A.** 42%

The molecules below were run against Serine/threonine-protein kinase B-raf (Homo sapiens) (UniProt P15056) (assay: Inhibition of BRAF at 1 uM in presence of 100 uM ATP by Select Screen kinase assay relative to untreated control).
Chain of Serine/threonine-protein kinase B-raf (Homo sapiens) (P15056 whole entry): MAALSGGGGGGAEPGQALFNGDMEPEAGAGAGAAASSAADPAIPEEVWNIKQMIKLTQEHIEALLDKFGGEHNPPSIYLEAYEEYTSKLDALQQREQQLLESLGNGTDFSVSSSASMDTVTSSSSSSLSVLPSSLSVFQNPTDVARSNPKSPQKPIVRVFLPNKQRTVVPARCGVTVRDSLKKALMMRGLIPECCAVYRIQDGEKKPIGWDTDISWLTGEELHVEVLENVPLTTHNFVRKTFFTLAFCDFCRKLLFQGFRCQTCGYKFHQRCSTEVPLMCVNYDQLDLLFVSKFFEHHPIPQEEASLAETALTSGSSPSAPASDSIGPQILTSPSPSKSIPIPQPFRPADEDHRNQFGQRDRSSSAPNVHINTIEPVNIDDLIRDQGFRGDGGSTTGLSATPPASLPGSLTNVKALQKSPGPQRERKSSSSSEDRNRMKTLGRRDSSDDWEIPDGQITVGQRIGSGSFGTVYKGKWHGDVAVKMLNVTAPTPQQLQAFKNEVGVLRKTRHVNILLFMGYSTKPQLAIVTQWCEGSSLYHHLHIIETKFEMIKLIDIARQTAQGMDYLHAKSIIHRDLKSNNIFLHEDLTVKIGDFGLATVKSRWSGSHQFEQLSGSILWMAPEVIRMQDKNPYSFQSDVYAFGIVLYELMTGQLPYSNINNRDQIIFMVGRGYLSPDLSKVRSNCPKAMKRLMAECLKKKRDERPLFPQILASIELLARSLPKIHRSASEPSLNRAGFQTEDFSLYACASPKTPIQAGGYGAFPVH
How it was run: as §3

**Q.** `COc1ccccc1N1CCN(c2ncnc3[nH]nc(Br)c23)CC1` was tested. Which inhibition did it give?
**A.** 17%

**Q.** `O=C(NCCCNc1nc(Nc2cccc(NC(=O)N3CCCC3)c2)ncc1I)c1cccs1` was tested. Which inhibition did it give?
**A.** 38%

**Q.** Which inhibition does the source give for `Cc1n[nH]c2ccc(-c3cncc(OC[C@@H](N)Cc4c[nH]c5ccccc45)c3)cc12` here?
**A.** 72%

Each molecule was assayed against T3, Serine/threonine-protein kinase DCLK2 (Homo sapiens) (UniProt Q8N568) (assay: Inhibition of DCAMKL2 at 1 uM in presence of 100 uM ATP by Select Screen kinase assay relative to untreated control).
T3 sequence (whole entry): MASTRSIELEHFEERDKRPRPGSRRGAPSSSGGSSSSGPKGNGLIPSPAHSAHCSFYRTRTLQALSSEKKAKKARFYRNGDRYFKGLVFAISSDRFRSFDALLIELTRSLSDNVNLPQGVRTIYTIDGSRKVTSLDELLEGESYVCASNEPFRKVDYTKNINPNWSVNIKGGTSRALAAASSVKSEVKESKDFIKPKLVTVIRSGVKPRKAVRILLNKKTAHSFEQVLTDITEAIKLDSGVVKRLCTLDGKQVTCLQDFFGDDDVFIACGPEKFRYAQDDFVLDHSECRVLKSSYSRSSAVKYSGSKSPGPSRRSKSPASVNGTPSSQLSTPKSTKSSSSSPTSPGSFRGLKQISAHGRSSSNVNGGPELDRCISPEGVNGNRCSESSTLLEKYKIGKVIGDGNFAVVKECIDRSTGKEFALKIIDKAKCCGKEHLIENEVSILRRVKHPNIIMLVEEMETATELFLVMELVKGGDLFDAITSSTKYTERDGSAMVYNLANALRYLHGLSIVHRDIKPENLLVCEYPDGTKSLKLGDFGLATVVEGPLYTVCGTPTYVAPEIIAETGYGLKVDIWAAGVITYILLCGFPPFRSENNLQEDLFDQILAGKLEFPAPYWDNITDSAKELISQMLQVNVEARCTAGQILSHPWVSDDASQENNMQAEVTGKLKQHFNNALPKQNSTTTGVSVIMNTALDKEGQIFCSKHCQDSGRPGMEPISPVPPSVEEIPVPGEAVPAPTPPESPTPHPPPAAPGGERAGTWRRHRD
How it was run: as §3

**Q.** Which inhibition does the source give for `COc1ccccc1N1CCN(c2ncnc3[nH]nc(Br)c23)CC1` here?
**A.** 6%

**Q.** `O=C(NCCCNc1nc(Nc2cccc(NC(=O)N3CCCC3)c2)ncc1I)c1cccs1` was tested. Which inhibition did it give?
**A.** 10%

**Q.** Which inhibition does the source give for `Cc1n[nH]c2ccc(-c3cncc(OC[C@@H](N)Cc4c[nH]c5ccccc45)c3)cc12` here?
**A.** 11%

These molecules were tested against G protein-coupled receptor kinase 5 (Homo sapiens) (UniProt P34947) (assay: Inhibition of GRK5 at 1 uM in presence of 10 uM ATP by Select Screen kinase assay relative to untreated control).
Chain of G protein-coupled receptor kinase 5 (Homo sapiens) (P34947 whole entry, looked up): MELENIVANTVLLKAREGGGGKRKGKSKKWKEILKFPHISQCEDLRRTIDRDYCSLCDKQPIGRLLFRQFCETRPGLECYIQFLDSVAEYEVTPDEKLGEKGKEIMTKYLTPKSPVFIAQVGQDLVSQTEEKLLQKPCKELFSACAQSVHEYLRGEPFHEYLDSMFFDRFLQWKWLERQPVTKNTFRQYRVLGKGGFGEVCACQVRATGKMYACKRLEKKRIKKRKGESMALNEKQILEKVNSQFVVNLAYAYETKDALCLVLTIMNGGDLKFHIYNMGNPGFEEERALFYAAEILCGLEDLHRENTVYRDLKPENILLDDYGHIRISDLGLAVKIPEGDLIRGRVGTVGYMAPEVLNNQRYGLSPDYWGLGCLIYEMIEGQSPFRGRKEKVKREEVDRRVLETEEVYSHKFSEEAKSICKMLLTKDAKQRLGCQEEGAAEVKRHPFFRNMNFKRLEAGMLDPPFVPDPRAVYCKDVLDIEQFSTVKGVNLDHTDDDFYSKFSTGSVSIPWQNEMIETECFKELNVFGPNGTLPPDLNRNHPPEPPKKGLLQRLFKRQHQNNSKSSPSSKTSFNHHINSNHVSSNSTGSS
How it was run: as §2

**Q.** For `COc1ccccc1N1CCN(c2ncnc3[nH]nc(Br)c23)CC1`, which inhibition is on record?
**A.** 7%

**Q.** How did the inhibition turn out when `O=C(NCCCNc1nc(Nc2cccc(NC(=O)N3CCCC3)c2)ncc1I)c1cccs1` was run?
**A.** 7%

**Q.** With `Cc1n[nH]c2ccc(-c3cncc(OC[C@@H](N)Cc4c[nH]c5ccccc45)c3)cc12` as the molecule, how does the inhibition read?
**A.** 46%

Reference: ChEMBL document CHEMBL1250448, “Inhibitor hijacking of Akt activation” (Nat Chem Biol, 2009)
